Dynein transport = blocks dynein driven cargo transport along microtubules; 3617.4 mouse cells, GR-EGFP nuclear translocation imaging; test concentration mostly 20 µM; stimulated with dexamethasone, 1 µM; stronger effect = lower value; z-score, hits read low; hit rate 0.47% among 220,000;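 active means plate z-score of nuclear minus cytoplasmic receptor signal below a set negative limit, without overly bright fluorescence or cell loss, cut at about -3.5 in these data, passing the limit was not always enough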;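 further: z-score of nuclear minus cytoplasmic ring GR-EGFP intensity difference per well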
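Buffer or medium: Induction medium lacking tetracycline, stripped serum | Also added: Dexamethasone agonist, 1.0 µM final, for 30 min | Timing: 48 h induction, 1 h compound, 30 min dex at 37 °C | Detection: Formaldehyde fixation, Hoechst nuclear stain, 10x automated fluorescence imaging | Measure: Nuclear versus cytoplasmic GR-EGFP signal, averaged per well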
Mdm2-MdmX inh = human Mdm2/MdmX binding inhibition. O15151+Q00987. SaOS-2 split-luciferase Mdm2/MdmX complementation, luminescence. inhibition, % at 8 µM. hit rate 3% among 330,000. AID 485346;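 active means inhibition of at least 50% at 8 µM in the primary screen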
Mdm2 ligase inh = inhibitors of human Mdm2 E3 ubiquitin ligase; cell-based MDM2 ubiquitination luciferase reporter, 2 h; 0 = plate control, 100 = twice control, blank-subtracted; hit rate 0.11% among 210,000; Q00987; AID 1230; signal enhancement, % at 5 µM;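 active means signal enhancement of 30% or more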;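 further: luminescence tracks abundance of the self-degrading MDM2-luciferase fusion protein; higher signal means inhibition of MDM2 E3 ligase activity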
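System: stable MDM2–luciferase fusion reporter cells / Input: 2000 cells seeded into each well / Schedule: 4 h settle plus 2 h compound, 37 °C / Compound: single-point 5 µM / Buffer or medium: cells held in DMEM / Benchmarks: control and blank well means / Evaluation: percent signal gain over controls, blank-subtracted / Measured by: luciferase luminescence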
Beta2AR agonist = human beta-2 adrenergic receptor agonism by FAP; P07550; Am2.2-beta2AR cells, FAP receptor internalization, flow cytometry; response, % (no concentration beside the values); hit rate 0.43% among 340,000; AID 504454;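 active means response above a set limit, near 3 SD of response in nonfluorescent compounds, cut at about 42% in these data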
Target sequence (P07550 whole entry, looked up): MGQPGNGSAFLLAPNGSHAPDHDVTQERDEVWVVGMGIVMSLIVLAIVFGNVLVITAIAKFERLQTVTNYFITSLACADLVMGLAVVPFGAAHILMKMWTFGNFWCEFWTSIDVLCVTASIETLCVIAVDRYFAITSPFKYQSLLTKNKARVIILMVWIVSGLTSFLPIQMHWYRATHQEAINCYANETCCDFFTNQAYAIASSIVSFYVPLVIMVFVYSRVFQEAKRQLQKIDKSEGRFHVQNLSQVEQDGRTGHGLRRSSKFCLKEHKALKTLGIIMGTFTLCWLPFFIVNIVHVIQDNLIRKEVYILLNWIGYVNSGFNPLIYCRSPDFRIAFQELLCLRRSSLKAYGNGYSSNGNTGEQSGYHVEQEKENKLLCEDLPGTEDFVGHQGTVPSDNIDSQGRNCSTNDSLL
XBP1 UPR activ = adaptive UPR (XBP1) activation | activation, % at 20 µM | CHO-XBP1 luciferase reporter, IRE1-XBP1 UPR activation, luminescence; percent of tunicamycin response, DMSO as zero | AID 463104 | hit rate 0.33% among 330,000;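 active means versus positive control, 20 µM dose yields 30% or more activation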
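incubation = overnight seeding at 37 °C, 6 h compound treatment at 37 °C | assay system = CHO-XBP1 cells stably carrying IRE1-XBP1-driven luciferase reporter | input = 1000 cells per well | detection = luciferase luminescence | dosing = single point, 20 µM final compound, 1% DMSO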
UPR CHOP act = apoptotic UPR (CHOP) activation | activation, % at 10 µM | AID 449763 | CHO-CHOP luciferase reporter, luminescence; percent of tunicamycin response over DMSO baseline | hit rate 0.34% among 330,000;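 active means at 10 µM dose, activation of 40% or more, normalized to positive control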
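assay system = CHO CHOP reporter cells | amount = 500 CHO-CHOP cells per well | buffer or medium = F12 with 10% FBS | incubation = 16-18 h cell attachment, then 6 h compound exposure, 37 °C | detection = luminescence read with Steady-Glo | read-out = percent activation relative to tunicamycin control | controls = tunicamycin high control, DMSO low control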
Mdm2-MdmX conf = human Mdm2/MdmX binding inhibition, confirmed | shares compounds with Mdm2-MdmX inh | luminescent assay | inhibition, % at 8 µM | hit rate 55% among 10,000 | AID 489028; in the data active means inhibition above about 40%
Full FLuc ctr = counter-screen for Mdm2/MdmX inhibitors: full-length luciferase; shares compounds with Mdm2-MdmX inh; SaOS-2 full-length luciferase counterscreen, luminescence; inhibition, % at 8 µM; hit rate 77% among 6,200; AID 504607;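 active means mean inhibition at 8 µM reaching about 37%, which flags the compound as non-specific, limit read from the data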;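 further: p53-null SaOS-2 cells with luciferase driven by a doxycycline-inducible promoter; compound on cells about two nights before reading with doxycycline added after day one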
Numbers stand for hits. Sampled rows, rich in hits. Any-hit rate of the full collection: about 3.7%.

`COc1ccccc1-c1noc(Cn2cc(S(=O)(=O)N3CCCC3)ccc2=O)n1` gave Mdm2-MdmX inh inactive, Beta2AR agonist inactive, XBP1 UPR activ inactive and UPR CHOP act inactive.
`CCC(C)Sc1cc(-c2nc3ccc(C)cn3c2NCc2ccccc2)ccc1OC` (stereo unspecified) gave Beta2AR agonist inactive.
N#CC1=C(SCC(N)=O)NC2=C(C(=O)c3ccccc32)C1c1ccc(Cl)cc1 (stereo unspecified) was read as Dynein transport inactive, Mdm2-MdmX inh 50.0, Mdm2 ligase inh inactive, Beta2AR agonist inactive, XBP1 UPR activ inactive, UPR CHOP act inactive and Mdm2-MdmX conf inactive.
Screening Cc1ccc(C)c2[nH]c(=O)c(CN(CC3CCCO3)C(=S)NCc3ccco3)cc12 (stereo unspecified) returned Dynein transport inactive, Mdm2-MdmX inh inactive, Mdm2 ligase inh inactive, Beta2AR agonist inactive, XBP1 UPR activ inactive and UPR CHOP act inactive.
For CC[C@]12c3[nH]c4cc(CCC(=O)N(C)C)ccc4c3CCN1C(=O)[C@@H](CC(=O)NC/C=C(\C)CCC=C(C)C)C[C@@H]2C(=O)N1CCN(C(=O)C2CC2)CC1 the results were Mdm2-MdmX inh inactive, Beta2AR agonist inactive, XBP1 UPR activ inactive and UPR CHOP act inactive.
`N#Cc1c(N)n(Cc2ccccc2)c(=O)c2cc([N+](=O)[O-])ccc12` gave Mdm2-MdmX inh 54, Beta2AR agonist inactive, XBP1 UPR activ inactive, UPR CHOP act inactive and Mdm2-MdmX conf inactive.
Screening Cc1nn(C)c(C)c1NC(=O)CSc1nc(Cc2ccccc2)nc2c1cnn2-c1ccccc1 returned Dynein transport inactive, Mdm2-MdmX inh 94, Beta2AR agonist inactive, XBP1 UPR activ inactive, UPR CHOP act inactive, Mdm2-MdmX conf 57 and Full FLuc ctr 103.
Screening CCOC(=O)c1sc(NC(=O)CSc2ccccn2)c(C#N)c1C returned Dynein transport inactive, Mdm2-MdmX inh 74, Mdm2 ligase inh inactive, Beta2AR agonist inactive, XBP1 UPR activ inactive, UPR CHOP act inactive and Mdm2-MdmX conf inactive.
`O=C(NCCc1ccccc1Cl)C1CCC(=O)N(CC2CCCCC2)C1` (stereo unspecified) gave Mdm2-MdmX inh inactive, Beta2AR agonist inactive, XBP1 UPR activ inactive and UPR CHOP act inactive.
`CC(=O)N1CC(=O)N=C1SCC(=O)Nc1nc(-c2ccccc2)c(-c2ccccc2)s1` gave Dynein transport inactive, Mdm2-MdmX inh 57.1, Mdm2 ligase inh inactive, Beta2AR agonist inactive, XBP1 UPR activ inactive, UPR CHOP act inactive and Mdm2-MdmX conf inactive.
Screening O=C(Nc1ccc(F)cc1)c1nc(S(=O)(=O)Cc2ccccc2)ncc1Cl returned Mdm2-MdmX inh 95.8, Beta2AR agonist inactive, XBP1 UPR activ inactive, UPR CHOP act inactive, Mdm2-MdmX conf 94.5 and Full FLuc ctr 52.1.
Screening COc1cc(-c2cc(-c3ccc(F)cc3)nc(N)c2C#N)ccc1O returned Dynein transport inactive, Mdm2-MdmX inh 71, Mdm2 ligase inh inactive, Beta2AR agonist inactive, XBP1 UPR activ inactive, UPR CHOP act inactive, Mdm2-MdmX conf 52 and Full FLuc ctr 56.
Screening COc1ccc(-n2nnnc2-c2cccc(OC)c2)cc1 returned Dynein transport inactive, Mdm2-MdmX inh 56.1, Mdm2 ligase inh inactive, Beta2AR agonist inactive, XBP1 UPR activ inactive, UPR CHOP act inactive, Mdm2-MdmX conf 54.5 and Full FLuc ctr 66.5.
Nc1c2nc(-c3ccccc3)[nH]c(=O)c2nc(=O)n1-c1ccccc1 was read as Dynein transport inactive, Mdm2-MdmX inh 63, Beta2AR agonist inactive, XBP1 UPR activ inactive, UPR CHOP act inactive and Mdm2-MdmX conf inactive.
`COC(=O)c1cc(NC(=O)Nc2cccc(Cl)c2)ccc1Cl` gave Dynein transport inactive, Mdm2-MdmX inh 88, Mdm2 ligase inh inactive, Beta2AR agonist inactive, XBP1 UPR activ inactive, UPR CHOP act inactive, Mdm2-MdmX conf 43 and Full FLuc ctr 96.
`CCOc1ccccc1CN1CCC(n2nccc2NC(=O)C2CCCC2)CC1` gave Mdm2-MdmX inh inactive, Beta2AR agonist inactive, XBP1 UPR activ inactive and UPR CHOP act inactive.
`COc1c(C(=O)Nc2ccccc2N2CCOCC2)cc2ccccc2c1Br` gave Mdm2-MdmX inh 50, Beta2AR agonist inactive, XBP1 UPR activ inactive, UPR CHOP act inactive and Mdm2-MdmX conf inactive.
For COc1ccc(NC(=O)Cn2nnc(C(=O)NCc3ccc4c(c3)OCO4)c2N)cc1 the results were Dynein transport inactive, Mdm2-MdmX inh inactive, Mdm2 ligase inh inactive, Beta2AR agonist inactive, XBP1 UPR activ inactive and UPR CHOP act inactive.
Cc1nn(C(C)C(=O)NCCc2ccco2)c(=O)c2nn(-c3ccccc3)c(C)c12 (stereo unspecified) was read as Mdm2-MdmX inh inactive, Beta2AR agonist inactive, XBP1 UPR activ inactive and UPR CHOP act inactive.
Screening Cc1cccc2cc(C#N)c(N3CCN(C)CC3)nc12 returned Dynein transport inactive, Mdm2-MdmX inh 54, Mdm2 ligase inh inactive, Beta2AR agonist inactive, XBP1 UPR activ inactive, UPR CHOP act inactive and Mdm2-MdmX conf inactive.
For CC(=O)Nc1ccc(S(=O)(=O)NC2(C(F)(F)F)NC(=O)N(c3ccc(C)cc3)C2=O)cc1 (stereo unspecified) the results were Mdm2-MdmX inh inactive, Beta2AR agonist inactive, XBP1 UPR activ inactive and UPR CHOP act inactive.
For CN(CCOc1ccccc1)C(=S)Nc1ccc(OC(F)F)cc1 the results were Mdm2-MdmX inh inactive, Beta2AR agonist inactive, XBP1 UPR activ inactive and UPR CHOP act inactive.
For O=C(Nc1nnc(C2CC2)o1)c1ccc(S(=O)(=O)N2CCCc3ccccc32)cc1 the results were Dynein transport inactive, Mdm2-MdmX inh 50, Mdm2 ligase inh inactive, Beta2AR agonist inactive, XBP1 UPR activ inactive, UPR CHOP act inactive, Mdm2-MdmX conf 44 and Full FLuc ctr 71.
For Cc1noc(C)c1NC(=O)N(C)C[C@H]1Oc2ccc(NC(=O)Nc3ccc4c(c3)OCO4)cc2C(=O)N([C@H](C)CO)C[C@@H]1C the results were Mdm2-MdmX inh inactive, Beta2AR agonist inactive, XBP1 UPR activ inactive and UPR CHOP act inactive.

Source: PubChem
